Key:
[1] = target: T1, Amine oxidase [flavin-containing] A (Homo sapiens, UniProt P21397); assay: Inhibition of recombinant human MAO-A using p-tyramine as substrate preincubated for 15 mins followed by substrate addition measured after 20 mins by amplex red reagent based fluorescence assay
T1 sequence (P21397 whole entry): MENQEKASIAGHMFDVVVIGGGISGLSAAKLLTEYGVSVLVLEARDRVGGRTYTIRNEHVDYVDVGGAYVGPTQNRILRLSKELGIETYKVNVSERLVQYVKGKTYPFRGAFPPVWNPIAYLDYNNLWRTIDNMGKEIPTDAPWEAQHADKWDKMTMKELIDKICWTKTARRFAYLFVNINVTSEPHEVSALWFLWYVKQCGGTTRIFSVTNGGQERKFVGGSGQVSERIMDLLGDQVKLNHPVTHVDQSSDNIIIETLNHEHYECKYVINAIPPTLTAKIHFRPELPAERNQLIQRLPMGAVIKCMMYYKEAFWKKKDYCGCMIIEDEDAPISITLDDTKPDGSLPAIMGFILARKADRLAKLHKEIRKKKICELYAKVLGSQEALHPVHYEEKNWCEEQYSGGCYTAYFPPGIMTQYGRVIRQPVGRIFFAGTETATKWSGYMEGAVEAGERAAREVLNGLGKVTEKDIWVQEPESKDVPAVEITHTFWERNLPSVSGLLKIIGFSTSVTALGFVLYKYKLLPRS

[2] = target: T2, Amine oxidase [flavin-containing] B (Homo sapiens, UniProt P27338); assay: Inhibition of recombinant human MAO-B using p-tyramine as substrate preincubated for 15 mins followed by substrate addition measured after 20 mins by amplex red reagent based fluorescence assay
T2 sequence (P27338 whole entry): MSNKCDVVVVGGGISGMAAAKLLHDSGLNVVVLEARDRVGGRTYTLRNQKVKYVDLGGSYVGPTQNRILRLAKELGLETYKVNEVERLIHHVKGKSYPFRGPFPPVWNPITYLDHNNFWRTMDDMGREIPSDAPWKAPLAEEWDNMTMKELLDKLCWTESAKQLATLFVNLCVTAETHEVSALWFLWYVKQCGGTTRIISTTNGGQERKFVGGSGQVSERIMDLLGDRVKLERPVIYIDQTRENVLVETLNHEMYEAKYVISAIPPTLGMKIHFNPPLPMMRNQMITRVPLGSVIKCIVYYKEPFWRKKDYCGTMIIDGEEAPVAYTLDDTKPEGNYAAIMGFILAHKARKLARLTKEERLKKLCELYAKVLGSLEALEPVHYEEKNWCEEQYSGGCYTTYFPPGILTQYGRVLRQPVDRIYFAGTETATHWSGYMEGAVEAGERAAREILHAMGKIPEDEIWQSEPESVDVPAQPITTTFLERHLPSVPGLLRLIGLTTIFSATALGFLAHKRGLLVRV

Homo sapiens = species: Homo sapiens; assay: Selectivity index, ratio of IC50 for recombinant human MAO-A to IC50 for recombinant human MAO-B
Summary of the method: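 Commercial human MAO-A (1.1 μg protein) and MAO-B (7.5 μg protein) adjusted to equal velocity (165 pmol p-tyramine/min). Compounds from 10 mM DMSO stock diluted in 0.05 M potassium phosphate, pH 7.4. Preincubated with enzyme 15 min at 37 °C in the dark; 200 μM Amplex Red, 2 U/mL HRP, 2 mM p-tyramine added for 20 min at 37 °C.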

[3] = target: Amyloid-beta precursor protein (Homo sapiens) (UniProt P05067); assay: Inhibition of self-induced Amyloid beta (1 to 42) (unknown origin) aggregation at 25 uM after 48 hrs by thioflavin T-based fluorometric assay relative to control
Sequence of Amyloid-beta precursor protein (Homo sapiens) (P05067 whole entry): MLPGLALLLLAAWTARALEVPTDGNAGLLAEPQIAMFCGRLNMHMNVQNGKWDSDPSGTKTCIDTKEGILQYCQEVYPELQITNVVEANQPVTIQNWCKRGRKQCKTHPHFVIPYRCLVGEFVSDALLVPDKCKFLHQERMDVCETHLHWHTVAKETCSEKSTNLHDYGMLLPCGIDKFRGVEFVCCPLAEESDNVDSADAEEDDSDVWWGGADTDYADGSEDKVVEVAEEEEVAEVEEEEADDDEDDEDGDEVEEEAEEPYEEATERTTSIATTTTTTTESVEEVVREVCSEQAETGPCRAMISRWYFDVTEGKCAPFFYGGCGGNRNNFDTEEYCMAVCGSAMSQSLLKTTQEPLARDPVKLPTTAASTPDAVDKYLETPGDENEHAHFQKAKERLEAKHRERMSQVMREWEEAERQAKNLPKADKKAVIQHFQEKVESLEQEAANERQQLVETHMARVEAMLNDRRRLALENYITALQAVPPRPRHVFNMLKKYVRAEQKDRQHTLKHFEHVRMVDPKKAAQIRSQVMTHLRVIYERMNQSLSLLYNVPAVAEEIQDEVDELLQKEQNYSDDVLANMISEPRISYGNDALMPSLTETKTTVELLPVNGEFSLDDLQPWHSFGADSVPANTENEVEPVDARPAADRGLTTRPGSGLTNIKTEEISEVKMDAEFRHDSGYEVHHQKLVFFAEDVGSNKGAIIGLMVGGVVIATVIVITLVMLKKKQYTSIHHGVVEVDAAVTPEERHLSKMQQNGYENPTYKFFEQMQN
Summary of the method: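 Aβ1-42 stock (2000 μM in 1% ammonium hydroxide) diluted in 50 mM phosphate pH 7.4. Peptide (final 25 μM) incubated with or without compound (25 μM) at 37 °C for 48 h. Then diluted in 50 mM glycine-NaOH pH 8.0 containing 5 μM thioflavin T, read after 5 min (ex 446/em 490 nm). Inhibition = (1 − IFi/IFc) × 100 after blank subtraction. Mean ± SD of three independent experiments.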

[4] = Permeability of the compound in PBS/EtOH at […] after 16 hrs by PAMPA; format: ADME; conditions: read-out: Peff
Mus musculus [5] = assay: Acute toxicity in Kunming mouse assessed as mortality at 2.4 mmol/kg, po administered as single dose via gavage measured continuously for first 4 hrs, intermittently for next 24 hrs and occasionally thereafter for 14 days; format: organism-based; conditions: in vivo
Summary of the method: (§1)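 Male KM mice (22 days old, 18–20 g), 15 in total, randomly split into 3 groups of 5. Kept on a 12 h light/dark cycle at 20-22 °C and 60-70% humidity, fasted overnight with free water. Single oral dose of 2.4 mmol/kg suspended in 0.5% CMC-Na. Mortality, behaviour, water and food intake, and body weight followed over 14 days.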

Mus musculus [6] = assay: Acute toxicity in Kunming mouse assessed as abnormal change in water consumption at 2.4 mmol/kg, po administered as single dose via gavage measured continuously for first 4 hrs, intermittently for next 24 hrs and occasionally thereafter for 14 days; format: organism-based; conditions: in vivo; summary of the method: as §1
Mus musculus [7] = assay: Acute toxicity in Kunming mouse assessed as abnormal change in food consumption at 2.4 mmol/kg, po administered as single dose via gavage measured continuously for first 4 hrs, intermittently for next 24 hrs and occasionally thereafter for 14 days; format: organism-based; conditions: in vivo; summary of the method: as §1
Mus musculus [8] = assay: Acute toxicity in Kunming mouse assessed as abnormal change in body weight at 2.4 mmol/kg, po administered as single dose via gavage measured continuously for first 4 hrs, intermittently for next 24 hrs and occasionally thereafter for 14 days; format: organism-based; conditions: in vivo; summary of the method: as §1
Mus musculus [9] = assay: Cardiotoxicity in Kunming mouse at 2.4 mmol/kg, po administered as single dose via gavage measured continuously for first 4 hrs, intermittently for next 24 hrs and occasionally thereafter for 14 days by […]; format: toxicity, organism-based; conditions: in vivo
Summary of the method: (§2)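 Male KM mice (18–20 g) received a single oral 2.4 mmol/kg dose in 0.5% CMC-Na suspension after an overnight fast. All animals were sacrificed on day 14 after dosing, and heart, liver and kidneys were examined macroscopically for damage.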

Mus musculus [10] = assay: Hepatotoxicity in Kunming mouse at 2.4 mmol/kg, po administered as single dose via gavage measured continuously for first 4 hrs, intermittently for next 24 hrs and occasionally thereafter for 14 days by […]; format: toxicity, organism-based; conditions: in vivo; summary of the method: as §2
Mus musculus [11] = assay: Nephrotoxicity in Kunming mouse at 2.4 mmol/kg, po administered as single dose via gavage measured continuously for first 4 hrs, intermittently for next 24 hrs and occasionally thereafter for 14 days […]; format: toxicity, organism-based; conditions: in vivo; summary of the method: as §2
Mus musculus [12] = assay: Acute toxicity in Kunming mouse assessed as effect on serum AST level at 2.4 mmol/kg, po administered as single dose via gavage measured continuously for first 4 hrs, intermittently for next 24 hrs and occasionally thereafter for 14 days; format: organism-based; conditions: in vivo
Summary of the method: (§3)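 Male KM mice (18–20 g), fasted overnight, given one oral 2.4 mmol/kg dose suspended in 0.5% CMC-Na. On day 14, orbital blood was collected before decapitation and serum AST and ALT activities measured against a control group. Mean ± SD of three independent experiments.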

Mus musculus [13] = assay: Acute toxicity in Kunming mouse assessed as effect on serum ALT level at 2.4 mmol/kg, po administered as single dose via gavage measured continuously for first 4 hrs, intermittently for next 24 hrs and occasionally thereafter for 14 days; format: organism-based; conditions: in vivo; summary of the method: as §3

SMILES	IC50 [1] [µM]	IC50 [2] [µM]	Ratio IC50 (Homo sapiens)	also measured
C#CCN(CCOc1ccc2ccc(=O)oc2c1)Cc1ccc(C(C)C)cc1	70	6.96	10.1	
C[C@]12CC[C@@H]3c4ccc(O)cc4CC[C@H]3[C@@H]1CC[C@@H]2O [ESTRADIOL]				Papp at 16 h [4]: 8 ×10⁻⁶ cm/s
C#CCN(C)Cc1ccccc1 [PARGYLINE]				Activity (Mus musculus [5]): Non-Toxic; Activity (Mus musculus [6]): Non-Toxic; Activity (Mus musculus [7]): Non-Toxic; Activity (Mus musculus [8]): Non-Toxic; Activity (Mus musculus [9]): Non-Toxic; Activity (Mus musculus [10]): Non-Toxic; Activity (Mus musculus [11]): Non-Toxic; Activity (Mus musculus [12]): Non-Toxic; Activity (Mus musculus [13]): Non-Toxic
CCn1cc(C(=O)O)c(=O)c2cc(F)c(N3CCNC(C)C3)c(F)c21 (stereo unspecified) [LOMEFLOXACIN]				Papp at 16 h [4]: 1.05 ×10⁻⁶ cm/s
C#CCN(CCOc1ccc2ccc(=O)oc2c1)Cc1ccc(F)c(F)c1	40.8	9.62	4.24	
C#CCN(CCCCOc1ccc2ccc(=O)oc2c1)Cc1cccc(OC)c1	78.6	2.34	33.6	inhibition [3]: 38.2%
C#CCN(CCCCOc1ccc2ccc(=O)oc2c1)Cc1ccc(OC)cc1	54.5	1.13	48.2	inhibition [3]: 49.1%
C#CCN(CCCOc1ccc2ccc(=O)oc2c1)Cc1cccc(OC)c1	22.7	4.59	4.94	
C#CCN(CCCCOc1ccc2ccc(=O)oc2c1)Cc1ccc(C(C)C)cc1	35.4	3.5	10.1	
C#CCN(CCCCOc1ccc2ccc(=O)oc2c1)Cc1ccccc1	89.3	0.978	91.4	
C#CCN(CCOc1ccc2ccc(=O)oc2c1)Cc1ccccc1	89.5	8.3	10.8	
C#CCN(C)CCCOc1ccc2ccc(=O)oc2c1	36.9	1.08	34	inhibition [3]: 59.3%
C#CCN(CCCOc1ccc2ccc(=O)oc2c1)Cc1ccc(F)c(F)c1	49.2	4.86	10.1	
C#CCN(CCCCOc1ccc2ccc(=O)oc2c1)Cc1cccc(F)c1	69.1	1.55	44.6	
C#CCN(CCCOc1ccc2ccc(=O)oc2c1)Cc1cccc(F)c1	29.3	4.44	6.59	

Second part, led by results:

IC50 [1] [µM]	IC50 [2] [µM]	Ratio IC50 (Homo sapiens)	SMILES	also measured
72.1	7.01	10.3	C#CCN(CCOc1ccc2ccc(=O)oc2c1)Cc1cccc(OC)c1	
53.3	5.53	9.64	C#CCN(CCOc1ccc2ccc(=O)oc2c1)Cc1cccc(F)c1	
69.9	1.1	63.4	C#CCN(C)CCOc1ccc2ccc(=O)oc2c1	inhibition [3]: 36.4%
55	3.51	15.7	C#CCN(CCOc1ccc2ccc(=O)oc2c1)Cc1ccc(OC)cc1	
38.6	3.74	10.3	C#CCN(CCCOc1ccc2ccc(=O)oc2c1)Cc1ccccc1	
94.5	1.68	56.4	C#CCN(CCCCOc1ccc2ccc(=O)oc2c1)Cc1ccc(C)cc1	inhibition [3]: 50%
116	7.38	15.8	C#CCN(CCCOc1ccc2ccc(=O)oc2c1)Cc1ccc(C)cc1	
60	6.08	9.87	C#CCN(CCCOc1ccc2ccc(=O)oc2c1)Cc1ccc(OC)cc1	
77.4	7.58	10.2	C#CCN(CCCOc1ccc2ccc(=O)oc2c1)Cc1ccc(C(C)C)cc1	
93.2	2.37	39.4	C#CCN(CCCCOc1ccc2ccc(=O)oc2c1)Cc1ccc(F)c(F)c1	inhibition [3]: 30.6%
56.4	5.64	10	C#CCN(CCOc1ccc2ccc(=O)oc2c1)Cc1ccc(C)cc1	

Reference: ChEMBL document CHEMBL4190276, “Design, synthesis and evaluation of coumarin-pargyline hybrids as novel dual inhibitors of monoamine oxidases and amyloid-β aggregation for the treatment of Alzheimer's disease” (Eur J Med Chem, 2017)
